This passage reports Activity and EC50 results from ChEMBL document CHEMBL1152575, “Synthesis and GABA(A) receptor activity of 2,19-sulfamoyl analogues of allopregnanolone” (Bioorg Med Chem, 2009).

pEC50: −log10 of the molar value.

Common to all, as to format: tissue-based
For test [1], the species on record is Rattus norvegicus. Description: Stimulation [3H]muscimol binding to GABA binding site of GABA-A receptor in Sprague-Dawley rat cerebellum at 800 nM by liquid scintillation spectrophotometry. The procedure, abridged:
(§1)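 Rat cerebellar P2 membranes (male, 200–250 g) in 50 mM Tris–acetate pH 7.4, about 1 mg/mL protein. Incubated with 10 nM [3H]muscimol and steroids at 20–1000 nM for 60 min at 4 °C. Steroid DMSO stocks were diluted 1:1000 in buffer. 10 µM GABA defined non-specific binding. Vacuum filtration over glass-fibre filters, scintillation counting. Four experiments in duplicate, averaged.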

The species named for test [2] is Rattus norvegicus. Briefly: Stimulation [3H]flunitrazepam binding to benzodiazepine binding site of GABA-A receptor in Sprague-Dawley rat cerebellum at 800 nM by liquid scintillation spectrophotometry. The method, boiled down:
(§2)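 Male rat (200–250 g) cerebellar P2 membranes, washed and resuspended in 50 mM Tris–HCl pH 7.1 (~1 mg/mL protein). Incubated with 1 nM [3H]flunitrazepam and steroids at 10–800 nM for 90 min at 4 °C. Steroids were in DMSO, diluted 1:1000 in buffer just before use. 1 µM diazepam defined non-specific binding. Filtered, then scintillation counting. Mean of four experiments in duplicate.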

The species named for test [3] is Rattus norvegicus. Briefly: Stimulation [3H]flunitrazepam binding to benzodiazepine binding site of GABA-A receptor in Sprague-Dawley rat cerebellum at 500 nM by liquid scintillation spectrophotometry. The method, boiled down:
as §2

Test [4] is filed under the species Rattus norvegicus. Description: Stimulation [3H]flunitrazepam binding to benzodiazepine binding site of GABA-A receptor in Sprague-Dawley rat cerebellum by liquid scintillation spectrophotometry. The method, boiled down: as §2
For test [5], the species on record is Rattus norvegicus. Description: Stimulation [3H]muscimol binding to GABA binding site of GABA-A receptor in Sprague-Dawley rat cerebellum at 200 nM by liquid scintillation spectrophotometry. The procedure, abridged: as §1
For test [6], the species on record is Rattus norvegicus. Description: Stimulation [3H]flunitrazepam binding to benzodiazepine binding site of GABA-A receptor in Sprague-Dawley rat cerebellum at 250 nM by liquid scintillation spectrophotometry. The method, boiled down: as §2
The species named for test [7] is Rattus norvegicus. Description: Stimulation [3H]muscimol binding to GABA binding site of GABA-A receptor in Sprague-Dawley rat cerebellum by liquid scintillation spectrophotometry. The method, boiled down:
as §1

Test [8] is filed under the species Rattus norvegicus. Briefly: Stimulation [3H]muscimol binding to GABA binding site of GABA-A receptor in Sprague-Dawley rat cerebellum at 1000 nM by liquid scintillation spectrophotometry. The procedure, abridged:
as §1

The species named for test [9] is Rattus norvegicus. Description: Stimulation [3H]flunitrazepam binding to benzodiazepine binding site of GABA-A receptor in Sprague-Dawley rat cerebellum at 50 nM by liquid scintillation spectrophotometry. The method, boiled down:
as §2

Test [10] is filed under the species Rattus norvegicus. Description: Stimulation [3H]flunitrazepam binding to benzodiazepine binding site of GABA-A receptor in Sprague-Dawley rat cerebellum at 25 nM by liquid scintillation spectrophotometry. The procedure, abridged:
as §2

The species entered for test [11] is Rattus norvegicus. Briefly: Stimulation [3H]flunitrazepam binding to benzodiazepine binding site of GABA-A receptor in Sprague-Dawley rat cerebellum at 100 nM by liquid scintillation spectrophotometry. The method, boiled down:
as §2

The species named for test [12] is Rattus norvegicus. Description: Stimulation [3H]muscimol binding to GABA binding site of GABA-A receptor in Sprague-Dawley rat cerebellum at 100 nM by liquid scintillation spectrophotometry. The procedure, abridged:
as §1

The species named for test [13] is Rattus norvegicus. Briefly: Stimulation [3H]flunitrazepam binding to benzodiazepine binding site of GABA-A receptor in Sprague-Dawley rat cerebellum at 10 nM by liquid scintillation spectrophotometry. The method, boiled down: as §2
The species entered for test [14] is Rattus norvegicus. Briefly: Stimulation [3H]muscimol binding to GABA binding site of GABA-A receptor in Sprague-Dawley rat cerebellum at 400 nM by liquid scintillation spectrophotometry. The method, boiled down:
as §1

For test [15], the species on record is Rattus norvegicus. Description: Stimulation [3H]muscimol binding to GABA binding site of GABA-A receptor in Sprague-Dawley rat cerebellum at 20 nM by liquid scintillation spectrophotometry. The procedure, abridged: as §1
For test [16], the species on record is Rattus norvegicus. Briefly: Stimulation [3H]muscimol binding to GABA binding site of GABA-A receptor in Sprague-Dawley rat cerebellum at 50 nM by liquid scintillation spectrophotometry. The method, boiled down: as §1

As usually defined, the pEC50 is the negative decadic logarithm of the EC50, by convention in mol/L.

`CC(=O)[C@H]1CC[C@H]2[C@@H]3CC[C@H]4C[C@H](F)[C@@H]5C[C@]4(COS(=O)(=O)N5)[C@H]3CC[C@]12C`: the Activity in the test filed under Rattus norvegicus [1] was 96%; in the test filed under Rattus norvegicus [2], 98%.

Regarding `CC(=O)[C@H]1CC[C@H]2[C@@H]3CC[C@H]4C[C@H](O)CC[C@]4(C)[C@H]3CC[C@]12C`, the Activity was 132% in the test filed under Rattus norvegicus [3]; 165% in the test listed under Rattus norvegicus [1]; 106% in the test listed under Rattus norvegicus [5]; 122% in the test listed under Rattus norvegicus [6]; 140% in the test listed under Rattus norvegicus [2]; 173% in the test filed under Rattus norvegicus [8]. Moreover, the Activity in the test listed under Rattus norvegicus [9] is 92%; in the test filed under Rattus norvegicus [10], 93%; in the test filed under Rattus norvegicus [11], 97%; in the test listed under Rattus norvegicus [12], 108%; in the test filed under Rattus norvegicus [13], 93%; in the test listed under Rattus norvegicus [14] it was 116%. The figures for the Activity in the test listed under Rattus norvegicus [15] and in the test listed under Rattus norvegicus [16] were 95% and 100%, respectively. For the same compound, the pEC50 is 6.58 in the test listed under Rattus norvegicus [4] and 6.18 in the test listed under Rattus norvegicus [7].

`CC(=O)[C@H]1CC[C@H]2[C@@H]3CC[C@H]4C[C@H](O)[C@@H]5C[C@]4(COS(=O)(=O)N5)[C@H]3CC[C@]12C`: the Activity amounted to 126% in the test listed under Rattus norvegicus [3]; 170% in the test listed under Rattus norvegicus [1]; 106% in the test filed under Rattus norvegicus [5]; 126% in the test filed under Rattus norvegicus [6]; 170% in the test listed under Rattus norvegicus [2]; 176% in the test listed under Rattus norvegicus [8]. In addition, the Activity in the test listed under Rattus norvegicus [9] is 122%; in the test listed under Rattus norvegicus [10] it was 113%; in the test listed under Rattus norvegicus [11] it was 122%; in the test listed under Rattus norvegicus [12], 108%; in the test listed under Rattus norvegicus [13] it was 104%; in the test listed under Rattus norvegicus [14], 118%. Besides, the Activity in the test listed under Rattus norvegicus [15] is 100%; in the test filed under Rattus norvegicus [16] it was 105%. Also, the pEC50 was 7.20 in the test listed under Rattus norvegicus [4] and 6.27 in the test listed under Rattus norvegicus [7].

As to `CC(=O)[C@H]1CC[C@H]2[C@@H]3CC[C@H]4C[C@H](O)[C@@H]5C[C@]4(COS(=O)(=O)N5Cc4ccccc4)[C@H]3CC[C@]12C`, the Activity in the test listed under Rattus norvegicus [3] was 125%; in the test filed under Rattus norvegicus [1], 124%; in the test filed under Rattus norvegicus [5] it was 117%; in the test listed under Rattus norvegicus [6], 122%; in the test listed under Rattus norvegicus [2], 134%; in the test listed under Rattus norvegicus [8], 141%. The Activity in the test filed under Rattus norvegicus [9] was determined as 118%; in the test filed under Rattus norvegicus [10] it was 113%; in the test filed under Rattus norvegicus [11] it was 117%; in the test listed under Rattus norvegicus [12] it was 121%; in the test filed under Rattus norvegicus [13], 108%; in the test listed under Rattus norvegicus [14], 124%. Moreover, the Activity worked out at 119% in the test listed under Rattus norvegicus [15] and 121% in the test listed under Rattus norvegicus [16]. Also, the pEC50 in the test listed under Rattus norvegicus [4] was 7.09; in the test listed under Rattus norvegicus [7] it was 5.72.
